Source: publication PMC7094870 (ACS chemical biology, 2020)

Assays:
[1] = tested on: CrpTE (cryptophycin thioesterase); assay: Analytical substrate conversion assay of CrpTE; assay type: biochemical
Outline: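 Analytical-scale reactions of CrpTE with NAc-activated seco substrates carrying varied unit A aryl or heterocyclic groups (including methyl pyrazoles), with the benzyl substrate run as a control. Chromatographic peaks were assigned to unreacted starting material, hydrolysis product and cyclized macrolactone. Where starting material and hydrolysis peaks co-eluted, values were estimated from extrapolated peaks.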

CrpE P450 = assay: CrpE in vitro epoxidation conversion assay; assay type: biochemical, Nostoc sp. ATCC 53789
[2] = tested on: CrpE P450 (histidine tagged); assay: CrpE P450 substrate binding titration; parameters: species or system Nostoc sp. ATCC 53789; conditions: type I (substrate-like) or type II (inhibitor-like) shift
(UniProt A4D937) = assay: CrpE P450 substrate binding titration; parameters: species or system Nostoc sp. ATCC 53789
Sequence of (UniProt A4D937) (A4D937 1-450): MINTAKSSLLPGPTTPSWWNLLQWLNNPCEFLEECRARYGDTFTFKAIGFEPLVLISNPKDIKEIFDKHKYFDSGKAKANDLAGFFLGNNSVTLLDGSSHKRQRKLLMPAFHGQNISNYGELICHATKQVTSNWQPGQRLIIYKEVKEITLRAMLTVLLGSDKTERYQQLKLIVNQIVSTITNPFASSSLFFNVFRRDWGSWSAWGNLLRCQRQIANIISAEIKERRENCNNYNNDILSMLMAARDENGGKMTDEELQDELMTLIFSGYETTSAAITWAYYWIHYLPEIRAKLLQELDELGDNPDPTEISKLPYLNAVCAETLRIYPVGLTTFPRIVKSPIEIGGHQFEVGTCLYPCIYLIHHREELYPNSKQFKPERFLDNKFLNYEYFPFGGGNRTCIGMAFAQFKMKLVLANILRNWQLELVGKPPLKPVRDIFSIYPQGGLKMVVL

COc1ccc(C[C@H]2NC(=O)/C=C/C[C@@H]([C@H](C)/C=C/c3ccccc3)OC(=O)[C@H](CC(C)C)OC(=O)[C@H](C)CNC2=O)cc1Cl [16a, cryptophycin 3] was tested, and the “total turnover number (TTN)” value ([1]; TTN = moles of product / moles of TE) was 110, the “percent conversion (CrpTE cyclization)” value ([1]; analytical scale, wild type CrpTE, NAc-activated seco substrate) was 73% and the “conversion (CrpE epoxidation)” value (CrpE P450; RhFRED redox system) was “no conversion”. For the same molecule, the “percent conversion (CrpE epoxidation)” value (CrpE P450; spinach ferredoxin and ferredoxin reductase redox system) was 38%, the “spectral shift on binding to CrpE” value [2] was “type I shift” and the Kd ((UniProt A4D937)) was 530 ± 150 nM.
